Assay results reported in publication PMC6506440 (Scientific Reports, 2013).
Where a SMILES comes first, the peptide text is derived from it.

Tests used:
[1] = Circular dichroism, percentage helicity; assay type: physicochemical; conditions: Percentage helicity derived using circular dichroism, peptide free in solution
In short: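 Peptides were N-terminally acetylated and C-terminally amidated, and HPLC-purified to >90% purity. Stapled variants carried an (i, i + 3) hydrocarbon linkage. Percentage helicity was derived from circular dichroism spectra.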

Full-length human eIF4E [2] = target: T1, Full-length human eIF4E (human, UniProt P06730 1-217); assay: fluorescence polarisation
Full-length human eIF4E [3] = target: T1, Full-length human eIF4E; assay: fluorescence polarisation; remark: listed apart in the source
Full-length human eIF4E [4] = target: T1, Full-length human eIF4E; assay: SPR

T1 sequence (P06730 whole entry): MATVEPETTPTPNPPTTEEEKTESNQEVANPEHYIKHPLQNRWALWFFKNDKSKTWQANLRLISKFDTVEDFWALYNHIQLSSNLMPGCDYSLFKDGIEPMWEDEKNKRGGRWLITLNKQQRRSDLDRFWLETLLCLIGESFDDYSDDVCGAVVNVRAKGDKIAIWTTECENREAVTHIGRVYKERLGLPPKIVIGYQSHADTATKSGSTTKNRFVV

Molecule: CC(=O)N[C@@H](CCCCN)C(=O)N[C@@H](CCCCN)C(=O)N[C@@H](CCCNC(=N)N)C(=O)N[C@@H](Cc1ccc(O)cc1)C(=O)N[C@@H](CO)C(=O)N[C@@H](CCCNC(=N)N)C(=O)N[C@@H](CCC(=O)O)C(=O)N[C@@H](Cc1ccccc1)C(=O)N[C@@H](CC(C)C)C(=O)N[C@@H](CC(C)C)C(=O)NCC(=O)N[C@@H](Cc1ccccc1)C(N)=O [eIF4G^D5S] (Ac-KKRYSREFLLGF-NH2)
- Helicity [1]: 0%

Molecule: Ac-KKRYSRDFLLALQK(FAM)-NH2 [FAM labeled tracer peptide (KKRYSRDFLLALQK-(FAM))]
- binding result (Full-length human eIF4E [2]): binds

Molecule: Ac-KKRYSREFLLGF-NH2 [eIF4G^D5S peptide]
- Kd (Full-length human eIF4E [3]): 0.195 ± 0.0121 µM
- Kd (Full-length human eIF4E [4]): 0.0999 ± 0.0062 µM
